# Measurements from different studies.
# Protocols differ between the studies behind these lines.
# Target: SRSF protein kinase 1 (SRPK1, Homo sapiens, UniProt Q96SB4)
Compound,assay,conditions,quantity,result
CC(C1CC1)n1cnc2c(NCc3cccc(C(F)(F)F)c3)nc(NCCN(C)C)nc21 (stereo not shown),"enzyme activity, inhibitor",5 µM,inhibition,> 50%
CCN(CC)c1ccc(C2=NNC(=O)CC2C)cc1[N+](=O)[O-] (stereo not shown),"enzyme activity, inhibitor",10 µM,remaining activity,94%
Nc1ncnc2occ(-c3ccc(NC(=O)Nc4cc(C(F)(F)F)ccc4F)cc3)c12,"cell-free assay, inhibitor",20 µM,remaining signal,59%
Cc1cnc(NC2CCOCC2)nc1-n1cnc(C(=O)NC(CN)c2cc(F)cc(Cl)c2)c1 (stereo not shown),"enzyme activity, inhibitor, radiometric",1 µM,remaining activity,96%
Nc1nc(Nc2ccccc2)sc1C(=O)c1c(F)cccc1F,"enzyme activity, inhibitor",10 µM,remaining activity,6%
Nc1nc(Nc2ccc(S(N)(=O)=O)cc2)nn1C(=O)c1c(F)cccc1F,cell-free assay,0.5 µM,remaining signal,86.4%
Cc1ccc(Nc2nccc(N(C)c3ccc4c(C)n(C)nc4c3)n2)cc1S(N)(=O)=O,"enzyme activity, inhibitor",10 µM,inhibition,-3%
Cc1sc(C(=O)NC2COC2)cc1-n1cc(NC(=O)Nc2c(F)cccc2Cl)cn1,"enzyme activity, inhibitor",10 µM,remaining activity,96.9%
CCCCNc1ncc2c(-c3ccc(F)cc3)nn(C[C@H]3CC[C@H](N)CC3)c2n1,"target engagement in cells, inhibitor, chemoproteomics",20 mM,inhibition,-21.7%
COc1cc(Cl)c(C(=O)N[C@@H](CN[C@H]2CC[C@@H](N)CC2)Cc2ccc(C#N)cc2)cc1-c1ccc(CN[C@H](C)c2ccc(C)cc2)o1,"enzyme activity, inhibitor",1 µM,remaining activity,99%
CN(C)c1ncnc(-c2ccc3nc(Nc4cc(CN5CCN(C(=O)CC(F)(F)F)CC5)ccn4)[nH]c3c2)c1Cl,"cell-free assay, competition with immobilised ligand",1 µM,remaining binding,47%
COc1cc2ncnc(Nc3ccc(F)c(Cl)c3)c2cc1OCCCN1CCOCC1,cell-free assay,0.5 µM,remaining signal,98.3%
CCCS(=O)(=O)Nc1ccc(F)c(C(=O)c2c[nH]c3ncc(-c4ccc(Cl)cc4)cc23)c1F,"enzyme activity, inhibitor",1 µM,inhibition,< 10%
O=C1NC(=O)c2cc(Nc3ccc(F)cc3)c(Nc3ccc(F)cc3)cc21,cell-free assay,0.5 µM,remaining signal,102%
CNC(=O)c1cc(Oc2ccc(NC(=O)Nc3ccc(Cl)c(C(F)(F)F)c3)cc2)ccn1,"enzyme activity, inhibitor",10 µM,inhibition,6%
CC/C(=N\NC(=O)NCc1cccc(O)c1)c1ccc(O)c(C)c1O,"enzyme activity, inhibitor",0.1 µM,inhibition,-11.7%
FC(F)(F)Oc1cccc(-c2cnc3ccc(-c4ccncc4)nn23)c1,"enzyme activity, inhibitor, radiometric",1 µM,activity vs control,95%
CNC(=O)c1ccc(Nc2ncc(C(F)(F)F)c(NCc3nccnc3N(C)S(C)(=O)=O)n2)cc1,"cell-free assay, competition with immobilised ligand",0.1 µM,remaining binding,51%
Cc1cc(NC(=O)c2cccc3cc(-c4cccc5[nH]nc(N)c45)ccc23)ccc1F,"enzyme activity, inhibitor",0.1 µM,activity vs control,98%
CC(C)(C)c1nc(-c2cccc(NS(=O)(=O)c3c(F)cccc3F)c2F)c(-c2ccnc(N)n2)s1,"enzyme activity, inhibitor, radiometric",1 µM,remaining activity,105%
COc1cc2ncnc(Nc3ccc(Oc4ccccc4)cc3C)c2cc1OC,"enzyme activity, inhibitor",1 µM,inhibition,0%
COc1cc(/C=C/C(=O)CC(=O)/C=C/c2ccc(O)c(OC)c2)ccc1O,"enzyme activity, inhibitor",1 µM,activity vs control,57%
CO[C@H]1CC[C@H](CNc2ccc(S(=O)(=O)NC(=O)c3ccc(N4CCN(CC5=C(c6ccc(Cl)cc6)CC(C)(C)CC5)CC4)cc3Oc3cnc4[nH]ccc4c3)cc2[N+](=O)[O-])CC1,"cell-free assay, competition with immobilised ligand",1 µM,remaining binding,96%
CCN(CC)CCNC(=O)c1c(C)[nH]c(/C=C2\C(=O)Nc3ccc(F)cc32)c1C,"enzyme activity, inhibitor",0.3 µM,inhibition,-17%
O=C(NCc1ncc(C(F)(F)F)cc1Cl)c1ccc2c(c1)C1(CCS(=O)(=O)CC1)[C@H](C1CC1)N2S(=O)(=O)c1ccc(F)cc1,"cell-free assay, competition with immobilised ligand",1 µM,remaining binding,72%
COc1cc(Nc2cnc(C#N)c(O[C@H](C)CN(C)C)n2)ncc1-c1cnn(C)c1,"enzyme activity, inhibitor, radiometric",1 µM,remaining activity,89%
O=S(=O)(NC1CCC(c2cc(F)ccc2F)(S(=O)(=O)c2ccc(Cl)cc2)CC1)C(F)(F)F (stereo not shown),"cell-free assay, competition with immobilised ligand",1 µM,remaining binding,100%
FC(F)c1nc2ccccc2n1-c1nc(N2CCOCC2)nc(N2CCOCC2)n1,"enzyme activity, inhibitor",10 µM,remaining activity,92%
CCCCN(CCCC)C(=O)CN1C[C@H](c2cc(OC)c3c(c2)OCO3)[C@@H](C(=O)O)[C@@H]1CC(C)(C)CCC,"cell-free assay, competition with immobilised ligand",1 µM,remaining binding,100%
COc1cccc2c(NCc3ccccc3)nc(-n3c(N)nc4ccccc43)nc12,"target engagement in cells, inhibitor, chemoproteomics",20 mM,inhibition,5.7%
C[C@@H]1CN(c2cc(-c3nn(C)c4ccc(OC5(C)CC5)cc34)ncn2)C[C@H](C)O1,"cell-free assay, competition with immobilised ligand",1 µM,remaining binding,88%
CC(C)c1ccc(NC(=O)c2cccs2)c(-c2nc3ccccc3[nH]c2=O)c1,"enzyme activity, inhibitor",1 µM,activity vs control,100%
CS(=O)(=O)N1CCCC(NC(=O)[C@H](CCC2CCCCC2)NC(=O)c2ccc(CNC(=O)c3cnc4ccccn34)cc2)C1 (stereo partly shown),"cell-free assay, competition with immobilised ligand",0.1 µM,remaining binding,74%
CCCOc1ccc(OC)c(F)c1C(=O)c1ccc(C(=O)N[C@@H]2CNC[C@H]2NC(=O)c2ccc3[nH]ncc3c2)cc1,"enzyme activity, inhibitor",10 µM,remaining activity,97%
